According to ChEMBL document CHEMBL3526002, “Tissue distribution and identification of radioactivity components at elimination phase after oral administration of [¹⁴C]CS-1036, an α-amylase inhibitor, to rats” (Drug Metab Dispos, 2013):

Key:
Parameters in all cases: dose 5 mg/kg, dosed compound name [14C]CS-1036, route oral
Details in all cases: in vivo
Plasma = assay: Drug uptake in albino F344/DuCrlCrlj rat plasma at 5 mg/kg, po after 1 hr by liquid scintillation counting; assay type: ADME, organism-based
[1] = Drug uptake in albino F344/DuCrlCrlj rat pituitary gland assessed as ng equivalent of CS-1036 at 5 mg/kg, po after 24 hrs by liquid scintillation counting; assay type: ADME, organism-based
[2] = Drug uptake in albino F344/DuCrlCrlj rat fat at 5 mg/kg, po after 8 hrs by liquid scintillation counting; assay type: ADME, organism-based, Adipose tissue
Procedure, shortened: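 Male F344/DuCrlCrlj rats (bought at 7 weeks, acclimatized 5–6 days; 159–167 g; n = 3 per time point) received a single oral dose of [14C]CS-1036 at 5 mg/kg. White adipose tissue was collected after abdominal aortic bleeding at 1, 4, 8, 24, 72, 168 or 336 h. Samples were counted by LSC with external-standard efficiency correction. Results were converted to ng equivalents per g from specific activity and sample weight.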

Heart = assay: Drug uptake in albino F344/DuCrlCrlj rat heart at 5 mg/kg, po after 24 hrs by liquid scintillation counting; assay type: ADME, organism-based
Harderian gland [3] = assay: Drug uptake in albino F344/DuCrlCrlj rat harderian gland at 5 mg/kg, po after 72 hrs by liquid scintillation counting; assay type: ADME, organism-based
Large intestine = assay: Drug uptake in albino F344/DuCrlCrlj rat large intestine assessed as ng equivalent of CS-1036 at 5 mg/kg, po after 72 hrs by liquid scintillation counting; assay type: ADME, organism-based
Adrenal gland [4] = assay: Drug uptake in albino F344/DuCrlCrlj rat adrenal gland assessed as ng equivalent of CS-1036 at 5 mg/kg, po after 4 hrs by liquid scintillation counting; assay type: ADME, organism-based
[5] = Drug uptake in albino F344/DuCrlCrlj rat bone marrow assessed as ng equivalent of CS-1036 at 5 mg/kg, po after 24 hrs by liquid scintillation counting; assay type: ADME, organism-based
Spleen = assay: Drug uptake in albino F344/DuCrlCrlj rat spleen assessed as ng equivalent of CS-1036 at 5 mg/kg, po after 24 hrs by liquid scintillation counting; assay type: ADME, organism-based
[6] = Drug uptake in albino F344/DuCrlCrlj rat skeletal muscle assessed as ng equivalent of CS-1036 at 5 mg/kg, po after 336 hrs by liquid scintillation counting; assay type: ADME, organism-based, Muscle tissue
[7] = Drug uptake in albino F344/DuCrlCrlj rat eyeball assessed as ng equivalent of CS-1036 at 5 mg/kg, po after 1 hr by liquid scintillation counting; assay type: ADME, organism-based
[8] = Drug uptake in albino F344/DuCrlCrlj rat trachea assessed as ng equivalent of CS-1036 at 5 mg/kg, po after 4 hrs by liquid scintillation counting; assay type: ADME, organism-based
[9] = Drug uptake in albino F344/DuCrlCrlj rat epididymis at 5 mg/kg, po after 24 hrs by liquid scintillation counting; assay type: ADME, organism-based
Harderian gland [10] = assay: Drug uptake in albino F344/DuCrlCrlj rat harderian gland at 5 mg/kg, po after 4 hrs by liquid scintillation counting; assay type: ADME, organism-based
[11] = Drug uptake in albino F344/DuCrlCrlj rat eyeball assessed as ng equivalent of CS-1036 at 5 mg/kg, po after 4 hrs by liquid scintillation counting; assay type: ADME, organism-based
Small intestine = assay: Drug uptake in albino F344/DuCrlCrlj rat small intestine assessed as ng equivalent of CS-1036 at 5 mg/kg, po after 168 hrs by liquid scintillation counting; assay type: ADME, organism-based
[12] = Drug uptake in albino F344/DuCrlCrlj rat bone marrow assessed as ng equivalent of CS-1036 at 5 mg/kg, po after 72 hrs by liquid scintillation counting; assay type: ADME, organism-based
[13] = Drug uptake in albino F344/DuCrlCrlj rat pituitary gland at 5 mg/kg, po after 24 hrs by liquid scintillation counting; assay type: ADME, organism-based
[14] = Drug uptake in albino F344/DuCrlCrlj rat urinary bladder at 5 mg/kg, po after 336 hrs by liquid scintillation counting; assay type: ADME, organism-based
Pancreas [15] = assay: Drug uptake in albino F344/DuCrlCrlj rat pancreas at 5 mg/kg, po after 72 hrs by liquid scintillation counting; assay type: ADME, organism-based
Pancreas [16] = assay: Drug uptake in albino F344/DuCrlCrlj rat pancreas assessed as ng equivalent of CS-1036 at 5 mg/kg, po after 1 hr by liquid scintillation counting; assay type: ADME, organism-based
Lung [17] = assay: Drug uptake in albino F344/DuCrlCrlj rat lung assessed as ng equivalent of CS-1036 at 5 mg/kg, po after 1 hr by liquid scintillation counting; assay type: ADME, organism-based
[18] = Drug uptake in albino F344/DuCrlCrlj rat testis assessed as ng equivalent of CS-1036 at 5 mg/kg, po after 4 hrs by liquid scintillation counting; assay type: ADME, organism-based
Cerebellum [19] = assay: Drug uptake in albino F344/DuCrlCrlj rat cerebellum assessed as ng equivalent of CS-1036 at 5 mg/kg, po after 336 hrs by liquid scintillation counting; assay type: ADME, organism-based
Liver = assay: Drug uptake in albino F344/DuCrlCrlj rat liver at 5 mg/kg, po after 4 hrs by liquid scintillation counting; assay type: ADME, organism-based
Lung [20] = assay: Drug uptake in albino F344/DuCrlCrlj rat lung assessed as ng equivalent of CS-1036 at 5 mg/kg, po after 72 hrs by liquid scintillation counting; assay type: ADME, organism-based
Kidney = assay: Drug uptake in albino F344/DuCrlCrlj rat kidney assessed as ng equivalent of CS-1036 at 5 mg/kg, po after 168 hrs by liquid scintillation counting; assay type: ADME, organism-based
[21] = Drug uptake in albino F344/DuCrlCrlj rat testis assessed as ng equivalent of CS-1036 at 5 mg/kg, po after 336 hrs by liquid scintillation counting; assay type: ADME, organism-based
[22] = Drug uptake in albino F344/DuCrlCrlj rat eyeball assessed as ng equivalent of CS-1036 at 5 mg/kg, po after 8 hrs by liquid scintillation counting; assay type: ADME, organism-based
Stomach = assay: Drug uptake in albino F344/DuCrlCrlj rat stomach at 5 mg/kg, po after 168 hrs by liquid scintillation counting; assay type: ADME, organism-based
Adrenal gland [23] = assay: Drug uptake in albino F344/DuCrlCrlj rat adrenal gland at 5 mg/kg, po after 336 hrs by liquid scintillation counting; assay type: ADME, organism-based
Pancreas [24] = assay: Drug uptake in albino F344/DuCrlCrlj rat pancreas at 5 mg/kg, po after 4 hrs by liquid scintillation counting; assay type: ADME, organism-based
Cerebellum [25] = assay: Drug uptake in albino F344/DuCrlCrlj rat cerebellum assessed as ng equivalent of CS-1036 at 5 mg/kg, po after 168 hrs by liquid scintillation counting; assay type: ADME, organism-based
Zone of skin = assay: Drug uptake in albino F344/DuCrlCrlj rat skin assessed as ng equivalent of CS-1036 at 5 mg/kg, po after 336 hrs by liquid scintillation counting; assay type: ADME, organism-based

## C[C@H]1O[C@@H](O[C@H]2[C@H](O)[C@@H](O)[C@@H](O[14C@H]3[14C@H](O)[14CH2]N[14C@@H]3[14CH2]O)O[C@@H]2CO)[C@H](O)[C@@H](O)[C@@H]1O
Plasma
  Radiolabel recovery: 90.6 ngequiv/ml
[1]
  Radiolabel recovery: 33.1 ngequiv/g
[2]
  Radiolabel recovery: 14 ngequiv/g
Heart
  Radiolabel recovery: 41.7 ngequiv/g
Harderian gland [3]
  Radiolabel recovery: 119 ngequiv/g
Large intestine
  Radiolabel recovery: 29.5 ngequiv/g
Adrenal gland [4]
  Radiolabel recovery: 8.6 ngequiv/g
[5]
  Radiolabel recovery: 19 ngequiv/g
Spleen
  Radiolabel recovery: 10.4 ngequiv/g
[6]
  Radiolabel recovery: 3.46 ngequiv/g
[7]
  Radiolabel recovery: 3.2 ngequiv/g
[8]
  Radiolabel recovery: 10.4 ngequiv/g
[9]
  Radiolabel recovery: 40.8 ngequiv/g
Harderian gland [10]
  Radiolabel recovery: 39.1 ngequiv/g
[11]
  Radiolabel recovery: 4.8 ngequiv/g
Small intestine
  Radiolabel recovery: 5.5 ngequiv/g
[12]
  Radiolabel recovery: 18.1 ngequiv/g
[13]
  Radiolabel recovery: 70.8 ngequiv/g
[14]
  Radiolabel recovery: 11.7 ngequiv/g
Pancreas [15]
  Radiolabel recovery: 186 ngequiv/g
Pancreas [16]
  Radiolabel recovery: 11 ngequiv/g
Lung [17]
  Radiolabel recovery: 3 ngequiv/g
[18]
  Radiolabel recovery: 5.3 ngequiv/g
Cerebellum [19]
  Radiolabel recovery: 3.05 ngequiv/g
Liver
  Radiolabel recovery: 276 ngequiv/g
Lung [20]
  Radiolabel recovery: 5.1 ngequiv/g
Kidney
  Radiolabel recovery: 5.4 ngequiv/g
[21]
  Radiolabel recovery: 2.06 ngequiv/g
[22]
  Radiolabel recovery: 18.9 ngequiv/g
Stomach
  Radiolabel recovery: 23.9 ngequiv/g
Adrenal gland [23]
  Radiolabel recovery: 19.5 ngequiv/g
Pancreas [24]
  Radiolabel recovery: 249 ngequiv/g
Cerebellum [25]
  Radiolabel recovery: 3.37 ngequiv/g
Zone of skin
  Radiolabel recovery: 16.4 ngequiv/g
